Experimental data as given in ChEMBL document CHEMBL1123252, “Design and synthesis of potent and specific renin inhibitors containing difluorostatine, difluorostatone, and related analogues” (J Med Chem, 1986).
Where a SMILES comes first, the peptide text is derived from it. [ ]: non-standard residue; d: D form. The star is where a group is joined. Ala(2H-imidazol-2-yl) = N[C@@H](CC1N=CC=N1)C(=O)O; Sta = CC(C)C[C@H](N)[C@@H](O)CC(=O)O; NHCH2(2-pyridyl) = c1ccc(CN*)nc1; Boc = CC(C)(C)OC(=O)*

These molecules were tested against T1, Renin (Homo sapiens, UniProt P00797) (assay: Inhibition of human plasma renin).
T1 sequence (P00797 whole entry): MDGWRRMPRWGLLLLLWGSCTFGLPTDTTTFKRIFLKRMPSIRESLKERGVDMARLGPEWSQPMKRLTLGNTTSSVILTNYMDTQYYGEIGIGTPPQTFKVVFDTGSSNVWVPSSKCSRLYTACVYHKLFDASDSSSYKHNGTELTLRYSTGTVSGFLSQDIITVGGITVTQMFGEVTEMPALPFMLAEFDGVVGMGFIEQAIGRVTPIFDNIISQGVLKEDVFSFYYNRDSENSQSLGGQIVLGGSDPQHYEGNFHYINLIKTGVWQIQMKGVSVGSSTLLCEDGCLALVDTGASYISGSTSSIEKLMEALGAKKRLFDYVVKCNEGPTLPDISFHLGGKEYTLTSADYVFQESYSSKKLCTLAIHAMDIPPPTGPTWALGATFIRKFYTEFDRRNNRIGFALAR
Type: cell-free
Summary of the method: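 Lyophilized human plasma with 0.1% EDTA, plus phenylmethanesulfonyl fluoride and maleate buffer pH 6.0. Inhibitor given in 1% Tween 80 in water. Angiotensin I generated over 90 min at 37 °C and measured by radioimmunoassay kit. Percent inhibition taken versus control tubes. IC50 estimated graphically from 3-4 concentrations on semilog plot.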

IC50	SMILES
13 nM	CC[C@H](C)[C@H](NC(=O)C(F)(F)[C@H](O)[C@H](Cc1ccccc1)NC(=O)[C@H](CC1N=CC=N1)NC(=O)[C@H](Cc1ccccc1)NC(=O)OC(C)(C)C)C(=O)NCc1ccccn1
12 nM	CC[C@H](C)[C@H](NC(=O)C(F)(F)[C@H](O)[C@H](CC(C)C)NC(=O)[C@H](CC1N=CC=N1)NC(=O)[C@H](Cc1ccccc1)NC(=O)OC(C)(C)C)C(=O)NCc1ccccn1
0.52 nM	CC[C@H](C)[C@H](NC(=O)C(F)(F)C(=O)[C@H](CC(C)C)NC(=O)[C@H](CC1N=CC=N1)NC(=O)[C@H](Cc1ccccc1)NC(=O)OC(C)(C)C)C(=O)NCc1ccccn1
2.5 nM	CC[C@H](C)[C@H](NC(=O)C(F)(F)C(=O)[C@H](CC1CCCCC1)NC(=O)[C@H](CC1N=CC=N1)NC(=O)[C@H](Cc1ccccc1)NC(=O)OC(C)(C)C)C(=O)NCc1ccccn1
1.3 nM	CC[C@H](C)[C@H](NC(=O)C(F)(F)C(=O)[C@H](Cc1ccccc1)NC(=O)[C@H](CC1N=CC=N1)NC(=O)[C@H](Cc1ccccc1)NC(=O)OC(C)(C)C)C(=O)NCc1ccccn1
34 nM	CC[C@H](C)[C@H](NC(=O)CC(=O)[C@H](CC(C)C)NC(=O)[C@H](CC1N=CC=N1)NC(=O)[C@H](Cc1ccccc1)NC(=O)OC(C)(C)C)C(=O)NCc1ccccn1
0.57 nM	CC[C@H](C)[C@H](NC(=O)C(F)(F)[C@H](O)[C@H](CC1CCCCC1)NC(=O)[C@H](CC1N=CC=N1)NC(=O)[C@H](Cc1ccccc1)NC(=O)OC(C)(C)C)C(=O)NCc1ccccn1
730 nM	CC[C@H](C)[C@H](NC(=O)C(F)(F)[C@@H](O)[C@H](CC(C)C)NC(=O)[C@H](CC1N=CC=N1)NC(=O)[C@H](Cc1ccccc1)NC(=O)OC(C)(C)C)C(=O)NCc1ccccn1
1.7 nM	CC[C@H](C)[C@H](NC(=O)C[C@H](O)[C@H](CC(C)C)NC(=O)[C@H](CC1N=CC=N1)NC(=O)[C@H](Cc1ccccc1)NC(=O)OC(C)(C)C)C(=O)NCc1ccccn1 (Boc-F[Ala(2H-imidazol-2-yl)][Sta]I-{NHCH2(2-pyridyl)})
